Results as given in ChEMBL document CHEMBL4765297, “In silico/in vitro screening and hit evaluation identified new phenothiazine anti-prion derivatives” (Eur J Med Chem, 2020).
Activity calls are given as the source filed them.

Legend:
ScN2a [1] = test: Anti-prion activity against RML prion protein in mouse N2a cells assessed as Scrapie prion protein level at 1 uM in presence of proteinase K by Western blotting analysis relative to control; assay type: cell-based
In short: (§1)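 ScN2a or ScGT1 cells chronically infected with RML or 22L prions (N2a in MEM/10% FBS; GT1 in DMEM/10% FBS) treated 4 days with compound (DMSO stock diluted in EtOH, then medium; final DMSO ≤0.1%). Immunoblot with anti-PrP Fab W226, ECL, densitometry, normalized to untreated control (100%).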

ScN2a [2] = test: Anti-prion activity against RML prion protein in mouse N2a cells assessed as Scrapie prion protein level at 1 uM in absence of proteinase K by Western blotting analysis relative to control; assay type: cell-based; in short: as §1
N2a [3] = test: Cytotoxicity against mouse N2a cells assessed as reduction in cell viability incubated for 3 hrs by MTT assay; assay type: cell-based
In short: (§2)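 N2a, ScN2a, GT1 or ScGT1 cells seeded (2.5×10^4/mL MEM for N2a lines; 3×10^4/mL DMEM for GT1 lines), settled 1 day. Treated at 0.1, 1 and 10 µM for 5 days at 37 °C, 5% CO2. Read-outs: MTT (5 mg/mL, 3 h, DMSO/2-propanol solubilization, A590); CCK-8 (4 h, A450); calcein-AM (2.5 µM added, 30 min, 492/525 nm). Viability threshold 80%.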

N2a [4] = test: Cytotoxicity against mouse N2a cells assessed as reduction in cell viability incubated for 4 hrs by CCK-8 assay; assay type: cell-based; in short: as §2
N2a [5] = test: Cytotoxicity against mouse N2a cells assessed as reduction in cell viability incubated for 30 mins by Calcein assay; assay type: cell-based; details: 0.5 h; in short: as §2
[6] = Anti-prion activity against RML prion protein in mouse ScN2a cells in presence of proteinase K by Western blotting analysis; assay type: cell-based
In short: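 ScN2a-RML cells treated 4 days with 8 concentrations from 0 to 4 µM. Lysates PK-digested (10 µg PK, 1 h, 37 °C) and ultracentrifuged. Pellets denatured in 8 M GdnHCl and coated on ELISA plates overnight at 4 °C. Detection with W226 (1.5 µg/mL), HRP secondary and TMB, A450. IC50 taken from the dose-response curve, with Western blot confirmation.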

ScN2a [7] = test: Cytotoxicity against mouse ScN2a cells upto 10 uM; assay type: cell-based; in short: as §2
ScN2a [8] = test: Anti-prion activity against RML prion protein in mouse ScN2a cells assessed as Scrapie prion protein level at 4 uM in absence of proteinase K by Western blotting analysis relative to control; assay type: cell-based; in short: as §1
ScN2a [9] = test: Anti-prion activity against RML prion protein in mouse ScN2a cells assessed as Scrapie prion protein level at 4 uM in presence of proteinase K by Western blotting analysis relative to control; assay type: cell-based; in short: as §1
ScN2a [10] = test: Anti-prion activity against 22L prion protein in mouse ScN2a cells assessed as Scrapie prion protein level at 4 uM in absence of proteinase K by Western blotting analysis relative to control; assay type: cell-based; in short: as §1
ScN2a [11] = test: Anti-prion activity against 22L prion protein in mouse ScN2a cells assessed as Scrapie prion protein level at 4 uM in presence of proteinase K by Western blotting analysis relative to control; assay type: cell-based; in short: as §1
N2a [12] = test: Anti-prion activity in mouse N2a cells assessed as effect on localization of cell membrane at 0.4 uM by immunofluorescence staining assay; assay type: functional, cell-based
In short: (§3)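 N2a cells on poly-lysine coverslips treated with 0.4 or 4 µM. Chilled on ice 15 min, live surface staining with W226 (1:200) 20 min on ice, then fixed in 4% PFA and blocked in 7% goat serum. Alexa488 anti-mouse secondary 1 h, DAPI counterstain, confocal imaging of surface PrPC.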

N2a [13] = test: Anti-prion activity in mouse N2a cells assessed as effect on localization of cell membrane at 4 uM by immunofluorescence staining assay; assay type: functional, cell-based; in short: as §3
ScGT1 [14] = test: Anti-prion activity against RML prion protein in mouse ScGT1 cells assessed as Scrapie prion protein level at 4 uM in absence of proteinase K by Western blotting analysis relative to control; assay type: cell-based; in short: as §1
ScGT1 [15] = test: Anti-prion activity against RML prion protein in mouse ScGT1 cells assessed as Scrapie prion protein level at 4 uM in presence of proteinase K by Western blotting analysis relative to control; assay type: cell-based; in short: as §1
ScGT1 [16] = test: Anti-prion activity against 22L prion protein in mouse ScGT1 cells assessed as Scrapie prion protein level at 4 uM in absence of proteinase K by Western blotting analysis relative to control; assay type: cell-based; in short: as §1
ScGT1 [17] = test: Anti-prion activity against 22L prion protein in mouse ScGT1 cells assessed as Scrapie prion protein level at 4 uM in presence of proteinase K by Western blotting analysis relative to control; assay type: cell-based; in short: as §1
ScN2a [18] = test: Anti-prion activity in mouse ScN2a cells in absence of proteinase K by Western blotting analysis relative to control; assay type: functional; in short: as §1
ScN2a [19] = test: Anti-prion activity in mouse ScN2a cells in presence of proteinase K by Western blotting analysis relative to control; assay type: functional; in short: as §1
ScN2a [20] = test: Anti-prion activity in mouse ScN2a cells at 1N in absence of proteinase K by Western blotting analysis relative to control; assay type: functional
In short: (§4)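 Filtered through 3 kDa centrifugal membrane; filtrate (or compound alone, with or without filtration) given to ScN2a cells 4 days. PK-digested/undigested lysates immunoblotted with W226; three independent experiments, control normalized to 100%.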

ScN2a [21] = test: Anti-prion activity in mouse ScN2a cells at 1N in presence of proteinase K by Western blotting analysis relative to control; assay type: functional; in short: as §4
ScN2a [22] = test: Anti-prion activity in mouse ScN2a cells at 2:1 Prp to compound concentration in absence of proteinase K by Western blotting analysis relative to control; assay type: functional; in short: as §4
ScN2a [23] = test: Anti-prion activity in mouse ScN2a cells at 2:1 Prp to compound concentration in presence of proteinase K by Western blotting analysis relative to control; assay type: functional; in short: as §4
ScN2a [24] = test: Anti-prion activity in mouse ScN2a cells at 1:1 Prp to compound concentration in absence of proteinase K by Western blotting analysis relative to control; assay type: functional; in short: as §4
ScN2a [25] = test: Anti-prion activity in mouse ScN2a cells at 1:1 Prp to compound concentration in presence of proteinase K by Western blotting analysis relative to control; assay type: functional; in short: as §4
ScN2a [26] = test: Anti-prion activity in mouse ScN2a cells at 1:2 Prp to compound concentration in absence of proteinase K by Western blotting analysis relative to control; assay type: functional; in short: as §4
ScN2a [27] = test: Anti-prion activity in mouse ScN2a cells at 1:2 Prp to compound concentration in presence of proteinase K by Western blotting analysis relative to control; assay type: functional; in short: as §4
ScN2a [28] = test: Anti-prion activity in mouse ScN2a cells at 1:5 Prp to compound concentration in absence of proteinase K by Western blotting analysis relative to control; assay type: functional; in short: as §4
ScN2a [29] = test: Anti-prion activity in mouse ScN2a cells at 1:5 Prp to compound concentration in presence of proteinase K by Western blotting analysis relative to control; assay type: functional; in short: as §4

Compound: C/C(=N\Nc1ccnc2cc(Cl)ccc12)c1ccc2c(c1)N(CCCN(C)C)c1ccccc1S2
- Activity (ScN2a [1]): 11.9%
- Activity (ScN2a [2]): 68.7%

Compound: C/C(=N\Nc1ccnc2cc(Cl)ccc12)c1ccc2c(c1)N(CCN1CCN(C)CC1)c1ccccc1S2
- Activity (ScN2a [1]): 4.4%
- Activity (ScN2a [2]): 55.9%

Compound: Cn1c(=O)c2cc(C(=O)N3CCC(Cc4ccccc4)CC3)sc2c2ccc(Cl)cc21
- Activity (ScN2a [1]): 82.4%
- Activity (ScN2a [2]): 99.6%
- Activity (N2a [3]): Non-Toxic
- Activity (N2a [4]): Non-Toxic
- Activity (N2a [5]): Non-Toxic

Compound: C/C(=N\Nc1ccnc2cc(Cl)ccc12)c1ccc2c(c1)N(CCN1CCOCC1)c1ccccc1S2
- Activity (ScN2a [1]): 70.3%
- Activity (ScN2a [2]): 95.3%

Compound: CCc1ccc(CNC(=O)CSc2c3c(nc4cc(Cl)ccc24)CCCC3)cc1
- Activity (ScN2a [1]): 77.1%
- Activity (ScN2a [2]): 83.5%
- Activity (N2a [3]): Non-Toxic
- Activity (N2a [4]): Non-Toxic
- Activity (N2a [5]): Non-Toxic

Compound: Cc1cc(/C=N/Nc2ccnc3cc(Cl)ccc23)c(C)cc1/C=N/Nc1ccnc2cc(Cl)ccc12
- Activity (ScN2a [1]): 70.9%
- Activity (ScN2a [2]): 63.8%
- Activity (N2a [3]): Non-Toxic
- Activity (N2a [4]): Non-Toxic
- Activity (N2a [5]): Non-Toxic

Compound: Cn1c(CSc2ccnc3cc(Cl)ccc23)nnc1SCC(=O)N1CCN(c2ccccc2)CC1
- Activity (ScN2a [1]): 88%
- Activity (ScN2a [2]): 85.8%
- Activity (N2a [3]): Non-Toxic
- Activity (N2a [4]): Non-Toxic
- Activity (N2a [5]): Non-Toxic

Compound: COC(=O)c1ccc(COc2ccc(/C=N/Nc3ccnc4cc(Cl)ccc34)cc2OC)cc1
- Activity (ScN2a [1]): 82.3%
- Activity (ScN2a [2]): 95.6%
- Activity (N2a [3]): Non-Toxic
- Activity (N2a [4]): Non-Toxic
- Activity (N2a [5]): Non-Toxic

Compound: C/C(=N\Nc1ccnc2cc(Cl)ccc12)c1ccc2c(c1)Nc1ccccc1S2
- Activity (ScN2a [1]): 35.6%
- Activity (ScN2a [2]): 55.7%
- Activity (N2a [3]): Non-Toxic
- Activity (N2a [4]): Non-Toxic
- Activity (N2a [5]): Non-Toxic
- IC50 [6]: 420 nM
- Activity (ScN2a [7]): Non-Toxic
- Activity (ScN2a [8]): 62.1%
- Activity (ScN2a [9]): 9.4%
- Activity (ScN2a [10]): 48.7%
- Activity (ScN2a [11]): 5.1%
- Activity (N2a [12]): inactive
- Activity (N2a [13]): inactive
- Activity (ScGT1 [14]): 42%
- Activity (ScGT1 [15]): 12.3%
- Activity (ScGT1 [16]): 39.2%
- Activity (ScGT1 [17]): 11%
- Activity (ScN2a [18]): 48.8%
- Activity (ScN2a [19]): 25.2%
- Activity (ScN2a [20]): 51.7%
- Activity (ScN2a [21]): 22.6%
- Activity (ScN2a [22]): 114.4%
- Activity (ScN2a [23]): 108.2%
- Activity (ScN2a [24]): 117.6%
- Activity (ScN2a [25]): 90.1%
- Activity (ScN2a [26]): 98.4%
- Activity (ScN2a [27]): 65.7%
- Activity (ScN2a [28]): 41%
- Activity (ScN2a [29]): 13.6%

Compound: O=C(Nc1ccc(Oc2ccccc2)cc1)c1cc2cc3ccc(Cl)cc3nc2o1
- Activity (ScN2a [1]): 109%
- Activity (ScN2a [2]): 92.6%
- Activity (N2a [3]): Non-Toxic
- Activity (N2a [4]): Non-Toxic
- Activity (N2a [5]): Non-Toxic

Compound: CCOc1ccc(CNC(=O)CSc2c3c(nc4cc(Cl)ccc24)CCCC3)cc1
- Activity (ScN2a [1]): 102%
- Activity (ScN2a [2]): 110%
- Activity (N2a [3]): Non-Toxic
- Activity (N2a [4]): Non-Toxic
- Activity (N2a [5]): Non-Toxic

Compound: C/C(=N\Nc1ccnc2cc(Cl)ccc12)c1ccc2c(c1)N(CCN(C)C)c1ccccc1S2
- Activity (ScN2a [1]): 8.6%
- Activity (ScN2a [2]): 60.2%

Compound: COc1ccc2nc(NC(=O)c3cc4c(=O)n(C)c5cc(Cl)ccc5c4s3)sc2c1
- Activity (ScN2a [1]): 85.4%
- Activity (ScN2a [2]): 69.1%
- Activity (N2a [3]): Non-Toxic
- Activity (N2a [4]): Non-Toxic
- Activity (N2a [5]): Non-Toxic

Compound: C/C(=N\Nc1ccnc2cc(Cl)ccc12)c1ccc2c(c1)N(CCN1CCCCC1)c1ccccc1S2
- Activity (ScN2a [1]): 13.6%
- Activity (ScN2a [2]): 70.2%

Compound: Cn1c(=O)c2cc(C(=O)Nc3ccc(Oc4ccccc4)cc3)sc2c2ccc(Cl)cc21
- Activity (ScN2a [1]): 94.4%
- Activity (ScN2a [2]): 92.5%
- Activity (N2a [3]): Non-Toxic
- Activity (N2a [4]): Non-Toxic
- Activity (N2a [5]): Non-Toxic
